Screening results: PubChem, several laboratories
An excerpt weighted towards active compounds, which were near 2.8% of everything screened.
MC4R ag barr = human MC4R agonism via beta-arrestin; activation, % at 8.9 µM; 360,000 compounds, 0.98% hits; U2OS MC4R beta-arrestin complementation, luminescence; percent of melanotan II response, DMSO zero;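 active = activation above a per-plate cutoff, the mean activation of sample wells on that plate plus 3 SD, cut at about 8% in these data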
MC4R antagonist = human MC4R antagonism in cAMP assay; P32245; MC4R-expressing cells, MTII-stimulated cAMP, LANCE TR-FRET; 360,000 compounds, 0.48% hits; inhibition, % at 6.5 µM;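 active = inhibition above its plate's cutoff, the mean of tested wells on that plate plus 3 SD, cut at about 29% in these data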
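Assay system: U2OS-MC4R stable cell line; Also added: Melanotan II; Technique: Eu-cAMP/anti-cAMP TR-FRET, emission 671 nm; Times: 30-min compound, 1-h challenge, 1-h detection, room temperature.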
HTR2A ag = agonists of mouse serotonin 5-HT2A receptor (HTR2A). activation, % at 7.6 µM. 360,000 compounds, 0.66% hits. CHO-K1 mHTR2A beta-arrestin complementation, luminescence; percent of 30 µM serotonin response. P35363;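 active = activation above a run cutoff, the mean activation of all tested compounds plus 3 SD, cut at about 14% in these data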
EBI2 block = blocks human EBI2 receptor beta-arrestin signaling; EBI2 beta-arrestin recruitment, luminescence, 7a,25-OHC stimulated; inhibition, % at 5 µM; 360,000 compounds, 0.81% hits; in the data active = inhibition above about 38%;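 also: enzyme fragment complementation signal reports receptor beta-arrestin coupling in cells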
Target sequence (P32249 whole entry, looked up, the tested form may be a part): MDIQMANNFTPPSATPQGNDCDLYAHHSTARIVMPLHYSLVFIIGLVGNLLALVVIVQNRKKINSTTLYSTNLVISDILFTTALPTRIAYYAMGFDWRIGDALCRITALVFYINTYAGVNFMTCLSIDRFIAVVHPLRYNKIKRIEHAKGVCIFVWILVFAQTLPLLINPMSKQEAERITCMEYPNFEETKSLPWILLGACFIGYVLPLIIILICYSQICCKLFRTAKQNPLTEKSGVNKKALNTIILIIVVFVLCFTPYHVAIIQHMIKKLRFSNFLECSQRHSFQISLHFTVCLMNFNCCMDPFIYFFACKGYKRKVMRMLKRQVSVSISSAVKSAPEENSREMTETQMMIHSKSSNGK
EBI2 conf = EBI2 (human) antagonism, single concentration confirmation; shares compounds with EBI2 block; EBI2 beta-arrestin luminescence, 7a,25-OHC antagonism; inhibition, % at 5 µM; 2,400 compounds, 29% hits;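 active = inhibition of at least 50%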
EBI2 ag = EBI2 agonism counter-screen; shares compounds with EBI2 block; EBI2-expressing cells, agonist mode, luminescence, 60 min; 0% vehicle, 100% 7α,25-dihydroxycholesterol control; activation, % at 5 µM; 2,400 tested, under 10 active; AID 652000;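 active = activation of at least 50%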
bGal cs = beta-galactosidase inhibition counter-screen; shares compounds with EBI2 block; purified beta-galactosidase, luminescent Galacton Star, 15 min; 2,400 compounds, 1% hits; AID 652176; inhibition, % at 5 µM;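 active = replicate-average signal at least 3 plate SD below neutral wells, shown as high inhibition, flagging enzyme-inhibiting false positives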;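 also: higher means stronger loss of beta-gal luminescence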
Hits are given with their value; 0 = inactive; - = no result given.

SMILES	MC4R ag barr	MC4R antagonist	HTR2A ag	EBI2 block	EBI2 conf	EBI2 ag	bGal cs
Cc1[nH]c(-c2ccc(F)cc2)cc1C(=O)N1CCN(c2cccc(Cl)c2)CC1	0	0	0	91	61	0	0
N#CCSc1nc2ccccc2c(=O)n1CCC(=O)NCCc1ccccc1	0	0	0	0	-	-	-
O=C1CC2(CCN(C(=O)COc3ccc(Cl)cc3)CC2)Oc2ccccc21	0	0	0	87.4	64.0	0	0
Brc1ccc(-c2nnc3sc(CNCc4ccc5c(c4)OCO5)cn23)cc1	0	0	0	0	-	-	-
Cc1cccc(NC(=O)/C(C#N)=C\c2ccc(C(=O)O)cc2)c1	0	0	0	0	-	-	-
Clc1cccc(-c2cccc3nccn23)c1	0	0	0	0	-	-	-
CC1=NCCN1S(=O)(=O)c1ccccc1[N+](=O)[O-]	0	0	0	0	-	-	-
O=C(COc1ccccc1)N1CCN(S(=O)(=O)c2ccc(Cl)cc2)CC1	0	0	0	49	0	0	0
O=C(NCc1ccc(F)cc1)OC1CC2CC1[C@H]1CCCCN1C2=O (some centres not stated)	-	-	0	0	-	-	-
O=C(NCc1ccc(F)cc1)C1CCCN(C(=O)Nc2ccc(F)cc2)C1 (configuration not stated)	0	0	0	51	0	0	0
COc1ccc([C@H]2CC(=O)C=C(c3cccc(OC)c3)C2)cc1	0	0	0	0	-	-	-
Cc1ccc(N2CC(C(=O)Nc3cc(C)ccc3F)CC2=O)cc1 (configuration not stated)	0	0	0	53	0	0	0
O=C1C=C(c2ccc(OC(F)(F)F)cc2)C[C@@H](c2ccc(F)cc2)C1	0	0	0	52	0	0	0
Cc1ccc(N2CC(C(=O)Nc3ccc(S(=O)(=O)N4CCCC4)cc3)CC2=O)cc1 (configuration not stated)	0	0	0	55	0	0	0
CCOC(=O)C1CCN(C(=O)COc2cc(C)c(Br)cc2C)CC1	0	0	0	70.8	0	0	0
COc1ccc2cc(C(=O)N3CCN(c4ccc(F)cc4)CC3)[nH]c2c1	0	0	0	64	50	0	0
COc1ccc(Nc2nc(NCc3cccs3)nc3ccsc23)cc1OC	0	0	0	0	-	-	-
Cc1ccc(CN2C(=O)C(C)Nc3ncnc(N4CCN(c5ccccn5)CC4)c32)cc1 (configuration not stated)	0	0	0	53.5	0	0	48.9
COc1ccc(Cl)cc1C(=O)N1CCN(c2ccccn2)CC1	0	0	0	0	-	-	-
CCOC(=O)C1(Cc2ccc(Cl)cc2)CCN(C(C)Cc2ccc(O)c(OC)c2)CC1 (configuration not stated)	0	0	0	47	0	0	0
COCCNc1nc(NCCOc2ccccc2)c2sc(-c3ccccc3)cc2n1	0	0	0	47	0	0	0
O=C(COc1ccc2ccccc2c1Br)N1CCN(c2ccccn2)CC1	0	0	0	52	0	0	0
CC(C)CC1NC(=O)c2cccnc2-n2c1nc1ccccc1c2=O (configuration not stated)	0	0	0	0	-	-	-
O=C(Nc1cccc(C(=O)N2CCN(c3ccc(F)cc3)CC2)c1)c1ccccc1	0	0	0	0	-	-	-
Cc1c(NC(=O)CSc2nnc(C(C)N(C)C)n2-c2ccccc2)c(=O)n(-c2ccccc2)n1C (configuration not stated)	0	0	0	0	-	-	-
SMILES	MC4R ag barr	MC4R antagonist	HTR2A ag	EBI2 block	EBI2 conf	EBI2 ag	bGal cs
Cc1cc(O)c(NC(=S)NC(=O)c2ccc(-c3ccc(Cl)cc3)o2)cc1C	0	0	0	0	-	-	-
O=C1CCN(Cc2ccccc2)C=C1C(=O)c1ccccc1	0	0	0	0	-	-	-
O=C1C=C(c2ccc3c(c2)oc2ccccc23)C[C@@H](c2ccc3c(c2)OCO3)C1	0	0	0	71	64	0	0
S=c1[nH]nc(-c2cc(-c3ccccc3)n[nH]2)n1/N=C/c1c(Cl)cccc1Cl	0	0	0	44	65	0	0
NC(Cc1ccc(C(F)(F)F)cc1)c1csc(NC(=O)Nc2ccccc2Oc2ccccc2)n1 (configuration not stated)	0	0	0	0	-	-	-
CC(C)Nc1nc(NCCOc2ccccc2Cl)c2sc(-c3ccccc3)cc2n1	0	0	0	52	0	0	0
COC(=O)c1sc(NC(=O)c2cccc([N+](=O)[O-])c2)c(C(N)=O)c1C	0	0	0	0	-	-	-
CCCCN1C[C@H](Cc2ccccc2)[C@@H](CC(=O)NC)C1=O	0	0	0	0	-	-	-
Cc1ccc(/C=C/C(=O)N2CCN(c3ncccn3)CC2)o1	0	0	0	0	-	-	-
Cc1ccc2c(c1)C(CCN)C(=O)N2Cc1ccccc1 (configuration not stated)	0	0	0	52.2	0	0	46.0
CCOC(=O)C1CCN(C(=O)c2cc3c(s2)-c2ccccc2OC3)CC1	0	0	0	78.9	74.1	0	0
Cn1ccnc1C(=O)c1cc(SCC(=O)NCc2ccccc2)nc2ccccc12	0	0	0	44	0	0	0
O=C(COC(=O)/C=C/c1ccc(OC(F)F)cc1)NC(=O)NCc1ccccc1	0	0	0	50	0	0	0
CCOC(=O)Cc1csc(NC(=O)/C=C/c2ccc(OC)cc2)n1	0	0	0	46.1	0	0	0
CCCC[C@@H]1CNC(=O)C(=O)N1CCCC	-	-	0	0	-	-	-
O=C(c1ccco1)N1CCN(CC(O)COc2ccc(Br)cc2)CC1 (configuration not stated)	0	0	0	51.0	0	0	0
CCOc1ccccc1N1CCN(C(=O)c2cc3cc(OC)ccc3[nH]2)CC1	0	0	0	52	0	0	0
Cc1cc(C)n(-c2ccc(C)c(Cl)c2)n1	0	0	0	0	-	-	-
COc1ccc2c(c1)CCc1c(C(=O)NCc3ccc(F)cc3)noc1-2	0	0	0	0	-	-	-
O=C(COc1ccccc1[N+](=O)[O-])OCCCOC(=O)COc1ccccc1[N+](=O)[O-]	0	0	0	0	-	-	-
Oc1ccccc1-c1nc(NCC2CCCO2)c2ccccc2n1 (configuration not stated)	0	0	0	0	-	-	-
CCOc1ccccc1NC(=O)CSc1nncc2ccccc12	0	0	0	0	-	-	-
Cc1nn(CC(=O)N2CCN(S(=O)(=O)c3ccccc3)CC2)c(C)c1[N+](=O)[O-]	0	0	0	0	-	-	-
O=C(CNC(=O)c1ccc(Br)cc1)OC1CCOC1=O (configuration not stated)	0	0	0	0	-	-	-
O=C(COc1ccc(Cl)cc1)N1CCN(S(=O)(=O)c2ccccc2)CC1	0	0	0	87	68	0	0
